Compound activity from PubChem.
Bfl-1 A1 inh: caspase 3/7 activation in MEF A1-2A-BIM cells, primary screen, A1 inhibitor project, cell-based, luminescence, HTS; Caspase-Glo 3/7 luminescence, 3 h; percent of clofoctol response, vehicle zero; caspase activation, % (no concentration beside the values); 330,000 compounds, 0.066% hits;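 active = over half of replicate activation scores above 10%, or exactly half above 10 with the replicate mean above 10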
GSK3 alpha inh: blockers of GSK3A enzyme activity – biochemical, luminescence, cell-free homogeneous, HTS, primary screen. 320,000 compounds, 0.1% hits. Glycogen synthase kinase-3 alpha (Homo sapiens), P49840. GSK-3 alpha kinase, ADP-Glo luminescence, 60 min. AID 2650, 2010. inhibition, % at 10 µM;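 active = more than half of replicates show inhibition above 20%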;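 also: GST-tagged GSK-3 alpha with peptide substrate and 25 µM ATP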
STK33 kinase inh: inhibitors of purified STK33 kinase, primary screen, biochemical, ADP-Glo luminescence, homogeneous, cell-free | 320,000 compounds, 0.073% hits | MBP phosphorylation | Serine/threonine-protein kinase 33 (Homo sapiens), Q9BYT3 | AID 2661, 2010 | inhibition, % at 10 µM;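 active = inhibition at or above 25%, using the most active replicate where run in duplicate; inactive = inhibition below 25%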
procasp3 activ: activators of human procaspase-3 D3A mutant, primary screen, biochemical, absorbance, PC-3 D3A mutant, single concentration; 330,000 compounds, 0.11% hits; recombinant procaspase-3 D3A, Ac-DEVD-pNA absorbance 405 nm; activation, % at 8.5 µM; Caspase-3 (Homo sapiens), P42574; AID 463141, 2010;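 active = activation above the mean of all tested compounds plus 3 SD, cut at about 21% in these data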
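assay system = Procaspase-3 D3A mutant | signal = absorbance at 405 nm, 0 and 120 min | times = 1 h preincubation plus 2 h reaction at 25 °C | repeats = single replicate | read-out = % activation between DMSO and enzyme-spiked controls | medium = Zinc-free HEPES saline buffer with Triton X-100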
proCasp7 act: procaspase-7 activators, primary screen, counter-screen for procaspase-3 activator project, biochemical, absorbance, HTS, human; recombinant procaspase-7, Ac-DEVD-pNA absorbance 405 nm; D23A/D198A/D206A triple mutant, cannot self-cleave; scale: DMSO 0, 5 µM enzyme 100; Caspase-7 (Homo sapiens), P55210; 330,000 compounds, 0.093% hits; activation, % at 8.5 µM;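 active = percent activation above the screen-wide mean plus 3 SD, cut at about 25% in these data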
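Assay system: Uncleavable procaspase-7 mutant enzyme | Input: 2 µM procaspase-7 mutant as dispensed | Timing: 1 h compound preincubation, 2 h substrate cleavage, 25 °C | Repeats: One well per compound | Control set: DMSO wells as 0%, DMSO with 5 µM added PC-7 as 100% | Technique: Epi-absorbance of released pNA at 405 nm, two timepoints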
GSK3beta inhib: human GSK3beta kinase inhibitors, primary screen, biochemical, cell-free homogeneous, HTS; activity score (negative = inhibition), % at 10 µM; GST-GSK3beta kinase, ADP-Glo luminescence, 60 min; stronger effect = lower value; Glycogen synthase kinase-3 beta (Homo sapiens), P49841; 300,000 compounds, 0.038% hits; AID 2097, 2009;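 active = more than half of replicate wells score below -50%, meaning over 50% inhibition versus plate controls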
Target sequence (P49841 whole entry, looked up): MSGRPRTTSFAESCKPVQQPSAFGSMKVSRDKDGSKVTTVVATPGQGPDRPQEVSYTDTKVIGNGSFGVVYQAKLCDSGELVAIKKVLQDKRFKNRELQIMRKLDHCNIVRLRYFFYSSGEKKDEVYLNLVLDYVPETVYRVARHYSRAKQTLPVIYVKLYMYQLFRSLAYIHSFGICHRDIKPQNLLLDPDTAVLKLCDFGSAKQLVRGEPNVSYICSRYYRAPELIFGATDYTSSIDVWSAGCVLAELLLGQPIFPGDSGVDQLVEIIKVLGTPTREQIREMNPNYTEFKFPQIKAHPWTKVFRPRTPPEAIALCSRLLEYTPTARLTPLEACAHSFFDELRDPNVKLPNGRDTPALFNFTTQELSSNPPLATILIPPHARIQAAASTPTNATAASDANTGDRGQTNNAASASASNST
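Assay system: GST-tagged human GSK3beta kinase, cell-free; Input: 1.6 ng GSK3beta; Medium: Tris/MgCl2 kinase buffer; Timing: 60 min enzyme reaction, room temperature; Signal: ADP-Glo luminescence quantifying ADP generated by kinase; Evaluation: score relative to plate controls; Benchmarks: DMSO neutral wells and GW8510 at 20 µM as positive.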
PC3 D3A act: procaspase-3 activators, counter-screen for dual procaspase-3/7 activator project, biochemical, absorbance, PC-3 D3A mutant, human; shares compounds with proCasp7 act; recombinant PC-3 D3A, Ac-DEVD-pNA absorbance 405 nm; aspartates 9, 28, 175 changed to alanine; 100% = enzyme control; activation, % at 8.5 µM; 290 tested, under 10 active; AID 493114, 2011;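 active = mean percent activation across triplicates above a set limit taken from the earlier primary procaspase-3 screen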
Procasp7 act: activation of procaspase-7 enzyme – biochemical, absorbance, human, dual procaspase-3/-7 activator project, confirmation; 290 tested, under 10 active; activation, % at 8.5 µM; recombinant procaspase-7, Ac-DEVD-pNA absorbance 405 nm; D23A/D198A/D206A mutant that cannot self-cleave; shares compounds with proCasp7 act;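 active = mean activation above a set limit carried over from the earlier primary screen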
Large screens that a line does not name were inactive (follow-up assays come after a bar, where shown). Sampled rows, rich in hits. Any-hit rate of the full collection: about 0.38%.

Cc1ccc(N)cc1NC(=O)CN1CCOCC1	proCasp7 act 26.1 | PC3 D3A act inactive | Procasp7 act inactive
C=CCn1c(=NC(=O)c2sc3ccccc3c2Cl)sc2cc(S(N)(=O)=O)ccc21	none
NC(=O)c1nsc(C(=O)N(c2ccccc2)C(C(=O)NCc2ccc(F)cc2)c2ccc(O)cc2)c1N (centres undefined)	proCasp7 act 157.3 | PC3 D3A act inactive | Procasp7 act inactive
COc1ccc(NC(=S)N(CCCOC(C)C)C2CCN(C(C)=O)CC2)cc1Cl	none
O=C(CSc1ccc2nnc(-c3cccs3)n2n1)N1CCCC1	none
Nc1nonc1-n1nnc(C(=O)N/N=C/c2ccccc2F)c1CN1CCOCC1	none
CS(=O)(=O)c1nc(S(=O)(=O)c2ccc(Cl)cc2)c(N2CCCCCC2)s1	none
O=C(CCS(=O)(=O)c1ccccc1)N(CCCN1CCOCC1)c1nc2c(F)cccc2s1	none
Cc1cc(C)c2c(N)c(C(=O)N/N=C/c3ccccc3)sc2n1	procasp3 activ 35.2, proCasp7 act 32.1 | PC3 D3A act inactive | Procasp7 act inactive
Cc1ccc(Oc2nc3c(C)cccn3c(=O)c2/C=C(\C#N)C(N)=O)cc1	procasp3 activ 22.2, proCasp7 act 45.6 | PC3 D3A act inactive | Procasp7 act inactive
COc1ccc(-c2cc(C(F)F)n3ncc(C(=O)N4CCc5ccccc5C4)c3n2)cc1	proCasp7 act 26.3 | PC3 D3A act inactive | Procasp7 act inactive
CCc1cc(C(=O)N2CCN(S(=O)(=O)c3ccc(Cl)cc3)CC2)sc1C	none (no result: GSK3beta inhib)
CCCn1cc(CN2CCC(Oc3ccc(C(=O)N4CCCC4)cc3)CC2)c(C)n1	none
O=C1Nc2ccccc2O/C1=C\c1ccccc1Br	procasp3 activ 36.4, proCasp7 act 29.3 | PC3 D3A act inactive | Procasp7 act inactive
CCOc1cccc(OCCOc2ccc(C(=O)c3ccccc3)cc2)c1	proCasp7 act 25.9 | PC3 D3A act inactive | Procasp7 act inactive
COCC(=O)Nc1cccc(Br)c1	proCasp7 act 26.1 | PC3 D3A act inactive | Procasp7 act inactive
CCOC(=O)CNC(=O)CSc1ccc2nnc(-c3ccc(F)cc3)n2n1	none
O=[N+]([O-])c1cc([N+](=O)[O-])c(Oc2ccc(Br)cc2Br)cc1NN1CCCCC1	none
c1ccc(-c2ccc(C3=Nn4c(Cn5nnc6ccccc65)nnc4SC3)cc2)cc1	none
COc1cccc(C=NCC(C)N=Cc2cccc(OC)c2O)c1O (centres undefined)	proCasp7 act 82.3 | PC3 D3A act inactive | Procasp7 act inactive
